Experimental data as given in ChEMBL document CHEMBL1126822, “7 alpha-Methyl- and 11 beta-ethoxy-substitution of [125I]-16 alpha-iodoestradiol: effect on estrogen receptor-mediated target tissue uptake” (J Med Chem, 1993).

Legend:
Details in all cases: in vivo
Rattus norvegicus [1] = experiment: Tissue uptake (uterus) of [125I]- after administration of [125I]-labeled compound to immature female rats (n=3) in the absence of 60 microg coinjected estradiol. (0.5 hours after injection) (% coefficient of variation); format: ADME, organism-based
Procedure, shortened: (§1)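 Immature female Fischer rats, 24 days old, 55-60 g, unanesthetized in retention cages, got HPLC-purified n.c.a. 125I-labeled steroid (3 μCi, 111 kBq) by lateral tail vein. Dose was given in 200 μL saline with 9% ethanol and 1% Tween-80. Deep ether anesthesia, axillary artery cut; tissues KCl-washed, blotted, weighed, gamma-counted as % ID/g; variation as small-sample-corrected %CV.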

Rattus norvegicus [2] = experiment: Tissue uptake (plasma) of [125I]- after administration of [125I]-labeled compound to immature female rats (n=3) in the absence of 60 microg coinjected estradiol after 24 hours; format: ADME, organism-based
Procedure, shortened: (§2)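 Immature female Fischer rats, 24 days old, 55-60 g, unanesthetized in retention cages, given HPLC-purified 125I-labeled steroid (3 μCi, 111 kBq) via lateral tail vein in 200 μL of 9% ethanol-saline with 1% Tween-80. The blocking group was coinjected with 60 μg unlabeled estradiol and sampled at 1 h. Animals were killed under ether at 0.5-24 h. Tissues were KCl-washed, blotted, weighed and gamma-counted. Results are % ID/g, with variation as small-sample-corrected %CV.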

Rattus norvegicus [3] = experiment: Tissue uptake (plasma) of [125I]- after administration of [125I]-labeled compound to immature female rats (n=3) in the presence of 60 microg coinjected estradiol after 1 hour; format: ADME, organism-based; procedure, shortened: as §2
Rattus norvegicus [4] = experiment: Tissue uptake (blood) of [125I]- after administration of [125I]-labeled compound to immature female rats (n=4) in the absence of 60 microg coinjected estradiol. (5 hours after injection) (% coefficient of variation); format: ADME, organism-based; procedure, shortened: as §2
Rattus norvegicus [5] = experiment: Tissue uptake (plasma) of [125I]- after administration of [125I]-labeled compound to immature female rats (n=5) in the absence of 60 microg coinjected estradiol after 1 hour; format: ADME, organism-based; procedure, shortened: as §1
Rattus norvegicus [6] = experiment: Tissue uptake (kidneys) of [125I]- after administration of [125I]-labeled compound to immature female rats (n=4) in the absence of 60 microg coinjected estradiol after 5 hours; format: ADME, organism-based, Kidney; procedure, shortened: as §2
Rattus norvegicus [7] = experiment: Tissue uptake (plasma) of [125I]- after administration of [125I]-labeled compound to immature female rats (n=4) in the absence of 60 microg coinjected estradiol after 5 hours; format: ADME, organism-based; procedure, shortened: as §1
Rattus norvegicus [8] = experiment: Tissue uptake (blood) of [125I]- after administration of [125I]-labeled compound to immature female rats (n=3) in the absence of 60 microg coinjected estradiol after 24 hours; format: ADME, organism-based; procedure, shortened: as §2
Rattus norvegicus [9] = experiment: Tissue uptake (brain) of [125I]- after administration of [125I]-labeled compound to immature female rats (n=4) in the absence of 60 microg coinjected estradiol after 5 hours; format: ADME, organism-based; procedure, shortened: as §2
Rattus norvegicus [10] = experiment: Tissue uptake (brain) of [125I]- after administration of [125I]-labeled compound to immature female rats (n=3) in the absence of 60 microg coinjected estradiol after 0.5 hours; format: ADME, organism-based; procedure, shortened: as §2
Rattus norvegicus [11] = experiment: Tissue uptake (uterus) of [125I]- after administration of [125I]-labeled compound to immature female rats (n=3) in the absence of 60 microg coinjected estradiol. (24 hours after injection) (% coefficient of variation); format: ADME, organism-based; procedure, shortened: as §1

ID/g (Rattus norvegicus [1]) | ID/g (Rattus norvegicus [2]) | ID/g (Rattus norvegicus [3]) | ID/g (Rattus norvegicus [4]) | ID/g (Rattus norvegicus [5]) | ID/g (Rattus norvegicus [6]) | ID/g (Rattus norvegicus [7]) | ID/g (Rattus norvegicus [8]) | ID/g (Rattus norvegicus [9]) | ID/g (Rattus norvegicus [10]) | ID/g (Rattus norvegicus [11]) | SMILES
4.32% | 0.04% | 0.51% | 0.28% | 0.58% | 0.25% | 0.41% | – | – | – | – | C[C@@H]1Cc2cc(O)ccc2[C@H]2CC[C@]3(C)[C@@H](O)[C@H](I)C[C@H]3[C@H]12
– | – | – | – | – | – | – | 0.17% | 0.14% | 0.68% | 1.64% | CCO[C@H]1C[C@]2(C)[C@@H](O)[C@H](I)C[C@H]2[C@@H]2CCc3cc(O)ccc3[C@H]21
